Tests used:
[1] = target: Calcium/calmodulin-dependent protein kinase type II subunit beta (Homo sapiens) (UniProt Q13554); assay: Inhibition of CAMK2beta (unknown origin) at 30 uM by microfluidic mobility shift assay relative to control
In short: (§1)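 Single-point screen at 30 µM test compound across a 24-kinase panel in a microfluidic assay format. ATP was set near each enzyme's Km,[ATP]. […] The pan-AGC inhibitor H-89 served as an internal control on every assay plate.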

[2] = target: Tyrosine-protein kinase ABL2 (Homo sapiens) (UniProt P42684); assay: Inhibition of ARG (unknown origin) at 30 uM by microfluidic mobility shift assay relative to control; in short: as §1
Tyrosine-protein kinase ABL2 (Homo sapiens), sequence (P42684 whole entry): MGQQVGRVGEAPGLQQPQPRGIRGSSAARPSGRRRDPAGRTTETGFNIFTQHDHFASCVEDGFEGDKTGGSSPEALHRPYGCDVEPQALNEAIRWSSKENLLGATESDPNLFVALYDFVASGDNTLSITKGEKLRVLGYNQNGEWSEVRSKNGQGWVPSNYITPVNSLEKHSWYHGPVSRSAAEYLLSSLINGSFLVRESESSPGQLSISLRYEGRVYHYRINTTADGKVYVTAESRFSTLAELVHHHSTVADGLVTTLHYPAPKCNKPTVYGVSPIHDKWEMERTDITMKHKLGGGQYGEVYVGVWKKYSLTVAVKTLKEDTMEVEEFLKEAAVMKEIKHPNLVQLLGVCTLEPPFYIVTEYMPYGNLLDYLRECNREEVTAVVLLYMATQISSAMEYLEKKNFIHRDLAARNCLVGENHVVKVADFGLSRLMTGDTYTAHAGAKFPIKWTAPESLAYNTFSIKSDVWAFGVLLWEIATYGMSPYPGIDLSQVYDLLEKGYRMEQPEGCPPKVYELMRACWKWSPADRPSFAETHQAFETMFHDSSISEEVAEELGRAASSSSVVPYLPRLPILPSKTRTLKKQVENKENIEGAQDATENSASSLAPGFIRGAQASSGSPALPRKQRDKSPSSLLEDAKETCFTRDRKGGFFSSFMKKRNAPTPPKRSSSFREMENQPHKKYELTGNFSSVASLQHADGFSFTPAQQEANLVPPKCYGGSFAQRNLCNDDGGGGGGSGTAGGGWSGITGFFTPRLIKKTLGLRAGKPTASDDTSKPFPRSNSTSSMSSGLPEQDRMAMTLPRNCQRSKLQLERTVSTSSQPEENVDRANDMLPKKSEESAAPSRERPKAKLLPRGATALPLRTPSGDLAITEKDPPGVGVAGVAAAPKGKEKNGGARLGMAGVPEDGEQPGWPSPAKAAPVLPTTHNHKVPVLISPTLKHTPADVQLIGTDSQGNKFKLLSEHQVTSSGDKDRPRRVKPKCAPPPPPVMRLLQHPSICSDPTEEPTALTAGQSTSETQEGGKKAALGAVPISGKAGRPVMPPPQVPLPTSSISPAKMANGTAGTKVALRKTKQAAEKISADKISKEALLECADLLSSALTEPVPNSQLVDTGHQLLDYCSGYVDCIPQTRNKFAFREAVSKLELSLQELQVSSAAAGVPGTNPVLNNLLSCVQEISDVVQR

[3] = target: T1, Serine/threonine-protein kinase Sgk2 (Homo sapiens) (UniProt Q9HBY8); assay: Inhibition of SGK2 (unknown origin) at 30 uM by microfluidic mobility shift assay relative to control
T1 sequence (whole entry): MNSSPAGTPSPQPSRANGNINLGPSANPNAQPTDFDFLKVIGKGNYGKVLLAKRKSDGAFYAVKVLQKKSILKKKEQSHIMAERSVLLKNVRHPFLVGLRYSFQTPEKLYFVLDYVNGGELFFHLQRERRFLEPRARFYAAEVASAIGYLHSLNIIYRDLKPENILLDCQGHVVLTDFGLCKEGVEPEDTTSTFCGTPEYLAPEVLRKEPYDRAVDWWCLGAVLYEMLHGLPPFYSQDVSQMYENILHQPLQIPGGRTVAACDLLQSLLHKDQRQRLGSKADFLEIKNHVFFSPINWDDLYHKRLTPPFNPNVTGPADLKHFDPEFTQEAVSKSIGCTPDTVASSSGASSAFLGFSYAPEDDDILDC
In short: (§2)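 Single-point screen against a 24-kinase panel in a commercial microfluidic assay format. Compounds were tested at 30 µM, with ATP at approximately the Km,[ATP] of each enzyme. H-89 was included on each assay plate as an internal control.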

[4] = target: T2, Serine/threonine-protein kinase Nek2 (Homo sapiens) (UniProt P51955); assay: Inhibition of NEK2 (unknown origin) at 30 uM by microfluidic mobility shift assay relative to control; in short: as §1
T2 sequence (whole entry): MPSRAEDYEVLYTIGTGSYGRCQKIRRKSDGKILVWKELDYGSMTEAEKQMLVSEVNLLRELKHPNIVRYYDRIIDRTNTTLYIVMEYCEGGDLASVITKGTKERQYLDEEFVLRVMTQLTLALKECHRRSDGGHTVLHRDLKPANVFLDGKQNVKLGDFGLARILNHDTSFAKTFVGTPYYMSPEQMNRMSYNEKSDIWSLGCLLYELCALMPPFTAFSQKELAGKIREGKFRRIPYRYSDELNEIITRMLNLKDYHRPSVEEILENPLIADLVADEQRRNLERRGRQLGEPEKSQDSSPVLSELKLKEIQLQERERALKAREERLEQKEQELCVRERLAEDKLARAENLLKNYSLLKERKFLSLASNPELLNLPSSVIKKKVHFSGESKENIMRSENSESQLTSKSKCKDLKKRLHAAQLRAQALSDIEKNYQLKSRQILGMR

[5] = target: T3, Serine/threonine-protein kinase D3 (Homo sapiens) (UniProt O94806); assay: Inhibition of PKD3 (unknown origin) at 30 uM by microfluidic mobility shift assay relative to control; in short: as §2
T3 sequence (whole entry): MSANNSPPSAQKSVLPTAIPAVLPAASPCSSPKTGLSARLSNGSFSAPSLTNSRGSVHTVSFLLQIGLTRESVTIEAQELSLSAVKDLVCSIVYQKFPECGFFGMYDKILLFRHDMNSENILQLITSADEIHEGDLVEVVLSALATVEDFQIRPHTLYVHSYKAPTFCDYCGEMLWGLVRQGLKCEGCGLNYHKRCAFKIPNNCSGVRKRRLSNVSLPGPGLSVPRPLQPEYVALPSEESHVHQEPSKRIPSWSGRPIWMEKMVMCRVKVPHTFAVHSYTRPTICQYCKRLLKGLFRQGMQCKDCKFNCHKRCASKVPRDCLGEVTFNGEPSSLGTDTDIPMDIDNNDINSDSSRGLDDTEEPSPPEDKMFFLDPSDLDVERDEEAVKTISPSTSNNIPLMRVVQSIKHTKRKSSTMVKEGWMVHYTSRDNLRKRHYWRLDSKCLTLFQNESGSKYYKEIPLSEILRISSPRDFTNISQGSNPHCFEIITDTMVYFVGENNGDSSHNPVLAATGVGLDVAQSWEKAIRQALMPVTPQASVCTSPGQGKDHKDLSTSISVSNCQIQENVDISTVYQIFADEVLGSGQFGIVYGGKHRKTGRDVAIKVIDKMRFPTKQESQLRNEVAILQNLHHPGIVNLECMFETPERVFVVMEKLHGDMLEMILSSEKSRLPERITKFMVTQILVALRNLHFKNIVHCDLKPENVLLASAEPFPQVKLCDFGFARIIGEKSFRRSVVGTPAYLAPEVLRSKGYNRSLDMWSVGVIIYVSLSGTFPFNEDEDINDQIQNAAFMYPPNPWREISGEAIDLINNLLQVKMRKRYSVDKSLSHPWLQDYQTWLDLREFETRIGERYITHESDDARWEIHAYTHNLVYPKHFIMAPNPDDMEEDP

Homo sapiens = species: Homo sapiens; assay: Inhibition of c-TAK (unknown origin) at 30 uM by microfluidic mobility shift assay relative to control; in short: as §2
[6] = target: Mitogen-activated protein kinase 11 (Homo sapiens) (UniProt Q15759); assay: Inhibition of p38beta-2 (unknown origin) at 30 uM by microfluidic mobility shift assay relative to control; in short: as §2
Mitogen-activated protein kinase 11 (Homo sapiens), sequence (Q15759 whole entry): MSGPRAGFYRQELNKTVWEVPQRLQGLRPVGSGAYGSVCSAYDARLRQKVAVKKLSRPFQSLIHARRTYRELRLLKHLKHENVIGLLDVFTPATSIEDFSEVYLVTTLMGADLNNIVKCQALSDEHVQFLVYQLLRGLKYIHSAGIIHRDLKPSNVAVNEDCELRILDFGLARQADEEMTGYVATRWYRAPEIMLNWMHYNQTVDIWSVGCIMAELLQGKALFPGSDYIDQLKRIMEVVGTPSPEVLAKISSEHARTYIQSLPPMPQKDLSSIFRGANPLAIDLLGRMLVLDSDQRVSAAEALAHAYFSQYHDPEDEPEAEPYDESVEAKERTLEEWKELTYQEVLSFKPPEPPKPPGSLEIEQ

[7] = target: Tyrosine-protein kinase BTK (Homo sapiens) (UniProt Q06187); assay: Inhibition of BTK (unknown origin) at 30 uM by microfluidic mobility shift assay relative to control; in short: as §1
Tyrosine-protein kinase BTK (Homo sapiens), sequence (Q06187 whole entry): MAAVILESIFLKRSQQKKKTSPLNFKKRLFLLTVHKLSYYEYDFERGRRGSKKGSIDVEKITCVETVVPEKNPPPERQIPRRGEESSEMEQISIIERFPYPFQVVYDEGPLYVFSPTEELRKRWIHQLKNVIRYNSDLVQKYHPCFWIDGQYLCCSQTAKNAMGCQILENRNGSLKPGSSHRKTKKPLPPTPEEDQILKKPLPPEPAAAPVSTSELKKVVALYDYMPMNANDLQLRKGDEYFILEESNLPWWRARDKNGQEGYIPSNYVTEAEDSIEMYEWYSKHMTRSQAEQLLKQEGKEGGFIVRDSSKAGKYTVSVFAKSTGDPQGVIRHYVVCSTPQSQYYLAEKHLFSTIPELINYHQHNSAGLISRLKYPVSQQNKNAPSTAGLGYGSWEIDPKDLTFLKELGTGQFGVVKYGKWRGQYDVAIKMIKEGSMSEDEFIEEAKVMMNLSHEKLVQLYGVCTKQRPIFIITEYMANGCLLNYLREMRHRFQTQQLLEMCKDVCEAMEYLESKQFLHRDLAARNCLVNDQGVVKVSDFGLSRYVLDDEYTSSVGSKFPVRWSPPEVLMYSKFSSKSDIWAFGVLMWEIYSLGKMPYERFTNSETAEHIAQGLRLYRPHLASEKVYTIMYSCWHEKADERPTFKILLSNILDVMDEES

[8] = target: Protein kinase C delta type (Homo sapiens) (UniProt Q05655); assay: Inhibition of PKCdelta (unknown origin) at 30 uM by microfluidic mobility shift assay relative to control; in short: as §1
Protein kinase C delta type (Homo sapiens), sequence (Q05655 whole entry, looked up): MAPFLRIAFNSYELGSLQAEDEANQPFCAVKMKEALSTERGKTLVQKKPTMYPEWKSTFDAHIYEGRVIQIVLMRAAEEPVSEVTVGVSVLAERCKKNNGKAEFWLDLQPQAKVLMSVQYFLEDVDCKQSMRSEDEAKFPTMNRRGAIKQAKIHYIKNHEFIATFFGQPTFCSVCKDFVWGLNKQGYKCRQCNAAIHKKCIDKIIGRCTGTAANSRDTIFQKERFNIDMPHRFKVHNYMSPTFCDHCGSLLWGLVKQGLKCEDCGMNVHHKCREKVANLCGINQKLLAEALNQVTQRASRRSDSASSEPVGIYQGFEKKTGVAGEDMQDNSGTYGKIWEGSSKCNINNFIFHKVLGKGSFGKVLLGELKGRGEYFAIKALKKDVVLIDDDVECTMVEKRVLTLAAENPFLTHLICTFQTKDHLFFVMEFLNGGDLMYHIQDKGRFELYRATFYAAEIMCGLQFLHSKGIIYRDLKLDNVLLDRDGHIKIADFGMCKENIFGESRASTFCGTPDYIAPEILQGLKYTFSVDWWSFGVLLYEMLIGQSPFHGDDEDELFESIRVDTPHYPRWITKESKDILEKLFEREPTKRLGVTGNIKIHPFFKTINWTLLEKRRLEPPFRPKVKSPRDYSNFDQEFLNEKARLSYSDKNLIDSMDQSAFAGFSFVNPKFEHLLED

Calcium/calmodulin-dependent protein kinase type II subunit beta (Homo sapiens), sequence (Q13554 whole entry): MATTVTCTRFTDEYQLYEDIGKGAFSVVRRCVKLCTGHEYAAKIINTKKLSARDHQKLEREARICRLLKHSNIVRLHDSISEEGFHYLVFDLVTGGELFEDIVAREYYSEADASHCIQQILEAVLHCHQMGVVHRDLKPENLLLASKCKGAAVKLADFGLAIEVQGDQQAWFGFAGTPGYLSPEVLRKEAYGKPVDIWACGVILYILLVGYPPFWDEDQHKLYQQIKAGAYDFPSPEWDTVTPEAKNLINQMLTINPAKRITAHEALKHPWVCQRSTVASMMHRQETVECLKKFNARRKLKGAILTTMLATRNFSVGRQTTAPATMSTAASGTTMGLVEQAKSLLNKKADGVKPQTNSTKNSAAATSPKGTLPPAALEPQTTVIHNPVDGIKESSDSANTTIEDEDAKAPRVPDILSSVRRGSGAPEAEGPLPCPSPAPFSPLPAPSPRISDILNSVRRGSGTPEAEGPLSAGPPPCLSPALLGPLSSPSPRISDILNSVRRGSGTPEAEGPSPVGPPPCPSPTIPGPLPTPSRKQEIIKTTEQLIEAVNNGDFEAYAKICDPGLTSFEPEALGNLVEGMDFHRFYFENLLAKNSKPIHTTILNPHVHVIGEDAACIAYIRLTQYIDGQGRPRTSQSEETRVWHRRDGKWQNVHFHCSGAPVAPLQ

| inhibition [1] | inhibition [2] | inhibition [3] | inhibition [4] | inhibition [5] | inhibition (Homo sapiens) | inhibition [6] | inhibition [7] | inhibition [8] | SMILES |
| --- | --- | --- | --- | --- | --- | --- | --- | --- | --- |
| 32% | 23% | 47% | 14% | 53% | 47% | 4% | 0% | 79% | c1ccc(C2CCNC3(CCN(c4ncnc5[nH]cnc45)CC3)C2)cc1 (racemic) |
| 17% | 18% | 17% | 7% | 25% | 21% | 3% | 0% | 27% | c1ccc(CC2CCC3(CCN(c4ncnc5[nH]cnc45)CC3)NC2)cc1 (racemic) |
| 29% | 13% | 59% | 11% | 81% | 55% | 8% | 11% | 75% | c1ccc(CC2CCNC3(CCN(c4ncnc5[nH]cnc45)CC3)C2)cc1 (racemic) |
